Source: PMC5836847 (Clinical Pharmacology and Therapeutics, 2017)

Tests used:
[1] = cited from earlier work
[2] = Plasma pharmacokinetics of sildenafil and N-desmethyl-sildenafil; type: in vivo, human; details: for AUCinf, Intrasubject CV / AUClast, Intrasubject CV / Cmax, Intrasubject CV: fixed effect model, sacubitril/valsartan + sildenafil vs. sildenafil alone; for Tmax (median time to reach maximum concentration): single-dose oral administration of sildenafil; for AUC(0-t): AUClast
Summary of the method: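 Male hypertensive patients received single oral sildenafil 50 mg alone (Day 1), then again on Day 8 with sacubitril/valsartan 400 mg q.d. at steady state. Plasma sildenafil and N-desmethyl-sildenafil were profiled after each dose. Outputs were AUCinf, AUClast, T1/2, Cmax and Tmax. Log-transformed parameters went into a fixed-effect model with subject and treatment as factors; combination was test, sildenafil alone reference. Output was back-transformed GMR with 90% CI.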

[3] = Plasma pharmacokinetics of sacubitril/valsartan analytes at steady state; type: in vivo, human; details: for AUCtau,ss, Intrasubject CV / Cmax,ss, Intrasubject CV: fixed effect model; for AUC / Cmax: male, human, oral, Mean ± SD; for AUC / Cmax / Tmax (time of peak concentrations): plasma; for AUC: AUCtau,ss, Sacubitril/valsartan alone (400 mg q.d., steady state, Day 7); for Cmax: Cmax,ss; for Tmax (time of peak concentrations): oral administration of sacubitril/valsartan, steady state
Summary of the method: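 Male hypertensive patients took oral sacubitril/valsartan 400 mg q.d. on Days 3–7, with predose samples on Days 3–6. Plasma sacubitril, sacubitrilat and valsartan were profiled at steady state on Day 7 and on Day 8 with single-dose sildenafil 50 mg. Outputs were AUCtau,ss, Cmax,ss and Tmax,ss. Log-transformed parameters went into a fixed-effect model with subject and treatment as factors; combination was test, monotherapy reference. Output was back-transformed GMR with 90% CI.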

[4] = test system: patients with mild-to-moderate hypertension; assay: Safety assessments; type: in vivo, human; details: for safety and tolerability: single-dose sildenafil 50 mg, sacubitril/valsartan 400 mg q.d., coadministration
Summary of the method: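 Adverse events were recorded across three sequential periods in male hypertensive patients: single oral sildenafil 50 mg (Day 1), sacubitril/valsartan 400 mg q.d. (Days 3–7), and both together (Day 8). Events were graded by intensity and by suspected relation to study drug. They were summarised by treatment and visit/time, as number and percentage of subjects by body system and treatment.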

healthy subjects = details: 40 mg and 80 mg doses; cited from earlier work
patients with HFrEF = details: cited from earlier work
[5] = cited from earlier work; remark: listed apart in the source
[6] = sacubitril/valsartan and warfarin coadministered; cited from earlier work
[7] = 200 mg twice daily or 400 mg q.d., healthy individuals; cited from earlier work
[8] = plasma, Sacubitril/valsartan + Sildenafil (Day 8)
[9] = plasma, Sildenafil alone (50 mg single dose, Day 1)
[10] = plasma, Sildenafil alone (Day 1)
[11] = coadministration of sacubitril/valsartan and sildenafil vs. sacubitril/valsartan alone
[12] = 400 mg, Sacubitril/valsartan alone (Day 7)
[13] = Sacubitril/valsartan + Sildenafil (Day 8)

AUCinf, Intrasubject CV [2] [%] | AUClast, Intrasubject CV [2] [%] | Cmax, Intrasubject CV [2] [%] | Tmax (median time to reach maximum concentration) ([2]; plasma) [h] | decrease in Cmax [3, 11] [%] | AUCtau,ss, Intrasubject CV [3] [%] | Cmax,ss, Intrasubject CV [3] [%] | AUC ([3]; 400 mg) [ng·h/mL] | Cmax [3, 12] [ng/mL] | Cmax [3, 13] [ng/mL] | Tmax (time of peak concentrations) [3] [h] | Molecule | safety and tolerability [4] | further results
– | – | – | – | 10 | 12.2 | 45.3 | 3400 ± 1000 | 2470 ± 865 | 2310 ± 1020 | 0.5 | CCOC(=O)[C@H](C)C[C@@H](Cc1ccc(-c2ccccc2)cc1)NC(=O)CCC(=O)O [Sacubitril] | – | –
– | – | – | – | – | 3.75 | 13 | 143000 ± 26300 | 14900 ± 2250 | 14000 ± 2420 | 2.0 | C[C@H](C[C@@H](Cc1ccc(-c2ccccc2)cc1)NC(=O)CCC(=O)O)C(=O)O [Sacubitrilat] | – | –
– | – | – | – | 39 | 28 | 32.6 | 33000 ± 12400 | 5300 ± 1750 | 3350 ± 1480 | 2.0 | CCCCC(=O)N(Cc1ccc(-c2ccccc2-c2nnn[nH]2)cc1)[C@H](C(=O)O)C(C)C [Valsartan] | – | decrease in AUC [3, 11]: 29%; intersubject variability in pharmacokinetic parameters [5]: 44%

Continued, molecule first:

Molecule | AUCinf, Intrasubject CV [2] [%] | AUClast, Intrasubject CV [2] [%] | Cmax, Intrasubject CV [2] [%] | Tmax (median time to reach maximum concentration) ([2]; plasma) [h] | decrease in Cmax [3, 11] [%] | AUCtau,ss, Intrasubject CV [3] [%] | Cmax,ss, Intrasubject CV [3] [%] | AUC ([3]; 400 mg) [ng·h/mL] | Cmax [3, 12] [ng/mL] | Cmax [3, 13] [ng/mL] | Tmax (time of peak concentrations) [3] [h] | safety and tolerability [4] | further results
CCCc1nn(C)c2c(=O)[nH]c(-c3cc(S(=O)(=O)N4CCNCC4)ccc3OCC)nc12 [N‐desmethyl‐sildenafil] | 15.9 | 16.4 | 26.7 | 1 | – | – | – | – | – | – | – | – | share of sildenafil's pharmacological effects accounted for [1]: 20%; plasma concentration relative to parent compound ([1]; relative to sildenafil): ~40%; potency relative to parent compound ([1]; relative to sildenafil): ~50%; decrease in Cmax ([2]; coadministration of sildenafil and sacubitril/valsartan vs. sildenafil alone): 14%; AUCinf, Adjusted geometric mean [2, 8]: 305 ng·h/mL; AUClast, Adjusted geometric mean [2, 8]: 278 ng·h/mL; AUClast, Mean ± SD [2, 8]: 305 ± 133 ng·h/mL; Cmax, Adjusted geometric mean [2, 8]: 75.9 ng/mL; Cmax, Mean ± SD [2, 8]: 84.6 ± 39.3 ng/mL; AUCinf, Mean ± SD [2, 9]: 359 ± 157 ng·h/mL; Cmax, Mean ± SD [2, 9]: 95.1 ± 32.5 ng/mL; AUCinf, Adjusted geometric mean [2, 10]: 327 ng·h/mL; AUClast, Adjusted geometric mean [2, 10]: 297 ng·h/mL; AUClast, Mean ± SD [2, 10]: 331 ± 152 ng·h/mL; Cmax, Adjusted geometric mean [2, 10]: 88.4 ng/mL; terminal half-life (T1/2) ([2]; plasma, sildenafil administered alone): 5.3 ± 1.6 h; terminal half-life (T1/2) ([2]; plasma, sildenafil coadministered with sacubitril/valsartan): 6.2 ± 1.9 h
CCCc1nn(C)c2c(=O)[nH]c(-c3cc(S(=O)(=O)N4CCN(C)CC4)ccc3OCC)nc12 [Sildenafil] | 23.4 | 23.4 | 35.5 | 0.5 | – | – | – | – | – | – | – | generally safe and well‐tolerated | suspected treatment-related AEs of moderate intensity ([4]; per study period): 1 AE; duration of BP-lowering effect postdosing (healthy subjects): 5 h; cardiac output (patients with HFrEF; 50 mg sildenafil, patients with HFrEF): increased; safety and tolerability (patients with HFrEF; sildenafil administered to patients with HFrEF): safe and well tolerated; half-life ([2]; male, human, plasma, oral, 50 mg): 3.7 ± 1 h; AUC(0-t) ([2]; male, human, plasma, oral, 50 mg, Mean ± SD, plasma, Sildenafil alone (Day 1)): 587 ± 270 ng·h/mL; AUC(0-t) ([2]; male, human, plasma, oral, Mean ± SD, plasma, Sacubitril/valsartan + Sildenafil (Day 8)): 612 ± 297 ng·h/mL; Cmax ([2]; male, human, plasma, oral, Cmax, Mean ± SD, plasma, Sacubitril/valsartan + Sildenafil (Day 8)): 189 ± 99.6 ng/mL
Sacubitril/valsartan | – | – | – | – | – | – | – | – | – | – | – | generally safe and well‐tolerated | impact on the pharmacokinetics of the CYP2C9 substrate warfarin [6]: no impact; time to achieve steady-state levels [7]: 3 days
